Results gathered from unrelated publications.
Lines come from different studies, so protocols differ.
Target: Mitogen-activated protein kinase 3 (MAPK3, Homo sapiens, UniProt P27361)

With `CCCS(=O)(=O)Nc1ccc(F)c(C(=O)c2c[nH]c3ncc(-c4ccc(Cl)cc4)cc23)c1F` the inhibition was under 20% (enzyme activity; inhibitor; 1 µM).
With `Cc1cc(-n2nc(Cc3cc(F)cc(C(F)(F)F)c3)nc2C)ccc1C(N)=O` the remaining binding was 100% (cell-free assay; competition with immobilised ligand; 1 µM).
For `Cn1c2c(c3ccc(Cl)c(Cl)c31)C(C#N)C1(CCCC1)NC2=O` (stereo not shown), the ΔTm was -0.2 °C (thermal stability; DSF; 10 µM).
`FC(F)(F)Oc1cccc(-c2cnc3ccc(-c4ccncc4)nn23)c1` gave an activity vs control of 105% (enzyme activity; inhibitor; radiometric; 1 µM).
The inhibition of `CCN1CCN(Cc2ccc(NC(=O)c3ccc(C)c(/C=C/c4cnc5[nH]ccc5c4OC)c3)cc2C(F)(F)F)CC1` is reported as -26.3% (target engagement in cells; inhibitor; chemoproteomics; A-375; 5 µM).
`CNC(=O)c1cc(Oc2ccc(NC(=O)Nc3ccc(Cl)c(C(F)(F)F)c3)cc2)ccn1` has a remaining signal of 105% (cell-free assay; 0.5 µM).
For `COc1ccc2c(c1)O[C@H](c1ccc(OC)c(OC)c1)C[C@@H]2NC(=O)C1(c2ccc3c(c2)OC(F)(F)O3)CC1`, the remaining binding was 100% (cell-free assay; competition with immobilised ligand; 1 µM).
`O=C1Nc2ccc(Cl)cc2C1=Cc1cc(Cl)c(O)c(Cl)c1` has a remaining signal of 88.2% (cell-free assay; 0.5 µM).
With `Cn1c2c(c3ccc(Cl)c(Cl)c31)C(C#N)C1(CCNCC1)NC2=O` (racemic) the ΔTm was 0.5 °C (thermal stability; DSF; 10 µM).
`Cc1nc(Cc2cccc(C(F)(F)F)c2)sc1-c1ccc(C(N)=O)nc1` gave a remaining binding of 96% (cell-free assay; competition with immobilised ligand; 1 µM).
`CN1CCC2(CC1)NC(=O)c1c(c3ccc(Cl)c(Cl)c3n1C)C2C#N` (racemic) gave a ΔTm of 0.3 °C (thermal stability; DSF; 10 µM).
`Cc1cc(NC(=O)c2cccc(S(F)(F)(F)(F)F)c2)cc(-n2ccn3nc(-c4cccnc4)cc23)c1` has a remaining binding of 86.8% (cell-free assay; competition with immobilised ligand; 1 µM).
`Cn1c2c(c3ccccc31)C(C#N)C(C)(C)NC2=O` (stereo not shown) gave a ΔTm of -0.4 °C (thermal stability; DSF; 10 µM).
`Cc1sc(C(=O)NC2COC2)cc1-n1cc(NC(=O)Nc2c(F)cccc2Cl)cn1` gave a remaining activity of 107% (enzyme activity; inhibitor; 10 µM).
`Cn1c(=O)n(-c2ccc(C(C)(C)C#N)cc2)c2c3cc(-c4cnc5ccccc5c4)ccc3ncc21` gave a remaining activity of 106% (enzyme activity; inhibitor; 10 µM).
`Nc1nc(NC2CCCCC2)sc1C(=O)c1ccccc1` gave a remaining activity of 20% (enzyme activity; inhibitor; 10 µM).
`FC(F)c1nc2ccccc2n1-c1nc(N2CCOCC2)nc(N2CCOCC2)n1` gave a remaining activity of 106% (enzyme activity; inhibitor; 10 µM).
`N#CCCc1ccc2c(c1)-c1[nH]c3ccc([N+](=O)[O-])cc3c1CC(=O)N2` has a remaining signal of 95.1% (cell-free assay; 0.5 µM).
`COc1cc(Nc2cnc(C#N)c(O[C@H](C)CN(C)C)n2)ncc1-c1cnn(C)c1` has a remaining activity of 71% (enzyme activity; inhibitor; radiometric; 10 µM).
With `O=C(N[C@H]1CCCCC/C=C\C2C[C@@]2(C(=O)O)NC(=O)[C@@H]2C[C@@H](Oc3ccncc3)CN2C1=O)OC1CCCC1` (stereo partly shown) the remaining binding was 69% (binding; competition with immobilised ligand; 1 µM).
For `Cc1ccc(C(=O)Nc2ccc(CN3CCN(C)CC3)c(C(F)(F)F)c2)cc1C#Cc1cnc2cccnn12`, the remaining activity was 100% (enzyme activity; inhibitor; 23.5 nM).
The remaining signal of `Nc1ncnc2occ(-c3ccc(NC(=O)Nc4cc(C(F)(F)F)ccc4F)cc3)c12` is reported as 100% (cell-free assay; inhibitor; 20 µM).
`CCN1CCN(Cc2ccc(NC(=O)c3ccc(C)c(Oc4ccnc5[nH]ccc45)c3)cc2C(F)(F)F)CC1` has an inhibition of -51.2% (target engagement in cells; inhibitor; chemoproteomics; A-375; 5 µM).
`O=C1C(Cl)=C(N2C(=O)CCC2=O)C(=O)c2ccccc21` gave a remaining activity of 99.3% (enzyme activity; inhibitor; 0.5 µM).
`CCN1CCC2(CC1)NC(=O)c1c(c3ccc(Cl)c(Cl)c3n1C)C2C#N` (racemic) has a ΔTm of 0 °C (thermal stability; DSF; 10 µM).
`Nc1nc(Nc2ccccc2)sc1C(=O)c1c(F)cccc1F` has a remaining activity of 72% (enzyme activity; inhibitor; 10 µM).
With `O=C(Nc1cnn(-c2csc(C(=O)NC3COC3)c2)c1)Nc1ccccc1Cl` the remaining activity was 92.8% (enzyme activity; inhibitor; 5 µM).
The remaining binding of `Nc1cnc(N2CCc3cc(S(=O)(=O)Nc4c(F)cc(Cl)cc4F)cc(N4CCCC4=O)c32)nc1` is reported as 91% (cell-free assay; competition with immobilised ligand; 1 µM).
With `COc1cc2ncnc(Nc3ccc(Oc4ccccc4)c(C)c3C)c2cc1OC` the inhibition was 0% (enzyme activity; inhibitor; 1 µM).
`N#CC1(c2ccccn2)CCN(Cc2cc(C(=O)N3CCCC3)c(=O)n3ccccc23)CC1` gave a remaining binding of 91% (cell-free assay; competition with immobilised ligand; 1 µM).
For `CC(C)(C)c1nc(-c2cccc(NS(=O)(=O)c3c(F)cccc3F)c2F)c(-c2ccnc(N)n2)s1`, the remaining activity was 92% (enzyme activity; inhibitor; radiometric; 1 µM).
The remaining signal of `COc1ccc(COc2ccc(Cc3cnc(N)nc3N)cc2OC)cc1` is reported as 99.1% (cell-free assay; 0.5 µM).
With `Cc1nc(N2CC[C@@H](O)C2)ncc1-c1cc(C(F)(F)F)cc2[nH]ncc12` the remaining binding was 100% (binding; competition with immobilised ligand; 1 µM).
The ΔTm of `Cn1c2c(c3ccc(Cl)c(Cl)c31)C(C#N)C1(CCOCC1)NC2=O` (stereo not shown) is reported as 0.1 °C (thermal stability; DSF; 10 µM).
